From ChEMBL document CHEMBL1124144, “Electrophysiologic and antiarrhythmic activities of 4-amino-N-[2-(diethylamino)ethyl]-3,5-dimethylbenzamide, a sterically hindered procainamide analogue” (1988) come the findings set out here.

The species named for experiment [1] is Canis familiaris. The experiment in a line: Percent change of action potential duration at 3 x 10e-4 M, measured at 95% repolarization in Canine Purkinje fibers. Type of experiment: functional, Canis lupus familiaris, Purkinje fiber. The method, boiled down:
(§1)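 Canine Purkinje fibres superfused with Tyrode's solution (K+ 4.0, Mg2+ 1.0, Ca2+ 4.0, HCO3- 18.0, glucose 5.5 mM), paced at 1000 ms cycle length with 0.5-ms pulses at 1.5× threshold. Transmembrane potentials were recorded with 3 M KCl microelectrodes. Drug was added to the superfusate at 3 × 10^-4 M final and read at stable effect (~30 min). Each cell served as its own control. Values are mean ± SEM, four or five experiments, five tissues per drug from different dogs. Compared by ANOVA/Fisher's LSD.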

For experiment [2], the species on record is Canis lupus familiaris. The experiment in a line: (§2) Sodium channel inactivating potency at 3*10e-4 M. It is filed as functional. The gist of the method:
(§3)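 Recovery from sodium-channel inactivation in paced canine Purkinje fibres: a premature S2 stimulus was given immediately after full repolarization. It was expressed as the ratio of premature to paced action potential rate of rise. Drug was present at 3 × 10^-4 M final, read after ~30 min. Each cell was its own control. Values are mean ± SEM, four or five experiments.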

The species entered for experiment [3] is Canis familiaris. The experiment in a line: Resting potential at 3 x 10e-4 M in Canine Purkinje fibers. It is filed as functional, Canis lupus familiaris, Purkinje fiber. The method, boiled down:
as §1

For experiment [4], the system named is Canis familiaris. The experiment is described as follows: Action potential duration when no compound was administered in Canine Purkinje fibers measured at 95% repolarization. Type of experiment: functional, Canis lupus familiaris, Purkinje fiber. The method, boiled down:
as §1

The species entered for experiment [5] is Canis familiaris. The experiment is described as follows: Amplitude at 3 x 10e-4 M concentration in Canine Purkinje fibers. It is filed as functional, Canis lupus familiaris, Purkinje fiber. The gist of the method: as §1
For experiment [6], the system named is Canis familiaris. The experiment in a line: Effect on conversion dose required for arrhythmias in pentobarbital anesthetized dogs. It is filed as functional, Canis lupus familiaris. The gist of the method:
(§4)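 Male beagles (12–15 kg) were given pentobarbital 35 mg/kg iv plus 5 mg/kg 15 min later. Ouabain went into the cephalic vein at 50 µg/kg, then 10 µg/kg every 15 min (extra 5 µg/kg if needed) until arrhythmia was sustained. After 30 min of arrhythmia, drug in water was infused iv at 200 µg/kg/min, raised to 500 µg/kg/min after 10 min, until conversion to sinus rhythm. n = 5.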

Experiment [7] has as its system Rattus norvegicus. The experiment in a line: Plasma concentration in rat 4 hr after administration at a dose of 25 mg/kg. It is filed as functional, organism-based. More on the design: dose 25 mg/kg. The method, boiled down: (§5)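 Fischer 344 rats were given 25 mg/kg in water iv via the jugular vein, three per group. Plasma was taken by cardiac puncture at set times. Parent drug and N-acetyl metabolite were quantified by GC with a nitrogen-phosphorus detector after alkaline extraction with an internal standard. The assay was linear 1–10 µg/mL. Values are mean ± SEM.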

The species named for experiment [8] is Canis familiaris. The experiment in a line: Effective refractory period at 3 x 10e-4 M in Canine Purkinje fibers. It is filed as functional, Canis lupus familiaris, Purkinje fiber. The gist of the method:
as §1

For experiment [9], the system named is Canis familiaris. The experiment is described as follows: Percent change in maximal upstroke velocity when 3*10e-4 M compound was administered in Canine Purkinje fibers. Type of experiment: functional. Conditions: Canis lupus familiaris; Purkinje fiber. The method, boiled down: as §1
For experiment [10], the species on record is Canis familiaris. The experiment is described as follows: Percent change of action potential duration at 3 x 10e-4 M, measured at 70% repolarization. It is filed as functional, Canis lupus familiaris. The gist of the method:
as §1

Experiment [11] relates to Canis familiaris. The experiment is described as follows: Maximal upstroke velocity when 3*10e-4 M compound was administered in Canine Purkinje fibers. It is filed as functional. Conditions: Canis lupus familiaris; Purkinje fiber. The method, boiled down: as §1
For experiment [12], the species on record is Canis familiaris. The experiment is described as follows: Percent change of resting potential at 3 x 10e-4 M in Canine Purkinje fibers. Type of experiment: functional, Canis lupus familiaris, Purkinje fiber. The method, boiled down:
as §1

The species named for experiment [13] is Canis familiaris. The experiment is described as follows: Percent change of effective refractory period at 3 x 10e-4 M, in Canine Purkinje fibers. It is filed as functional, Canis lupus familiaris, Purkinje fiber. The method, boiled down:
as §1

For experiment [14], the system named is Canis familiaris. The experiment is described as follows: Effect on ouabain-induced arrhythmias in pentobarbital anesthetized dogs. It is filed as functional, Canis lupus familiaris. The gist of the method:
as §4

In experiment [15] the test system is Canis familiaris. The experiment in a line: Resting potential when no compound was administered in Canine Purkinje fibers. It is filed as functional, Canis lupus familiaris, Purkinje fiber. The method, boiled down: as §1
In experiment [16] the test system is Rattus norvegicus. The experiment is described as follows: Plasma concentration in rat 30 minutes after administration at a dose of 25 mg/kg. Also noted: dose 25 mg/kg. It is filed as functional, organism-based. The method, boiled down: as §5
The subject of experiment [17] is Canis familiaris. The experiment is described as follows: Amplitude when no compound was administered in Canine Purkinje fibers. Type of experiment: functional, Canis lupus familiaris, Purkinje fiber. The gist of the method: as §1
The test system of experiment [18] is Canis familiaris. The experiment is described as follows: Maximal upstroke velocity when no compound was administered in Canine Purkinje fibers. Conditions: Canis lupus familiaris; Purkinje fiber. Type of experiment: functional. The gist of the method: as §1
The subject of experiment [19] is Rattus norvegicus. The experiment is described as follows: Plasma concentration in rat 2 hr after administration at a dose of 25 mg/kg. Type of experiment: functional, organism-based. More on the design: dose 25 mg/kg. The method, boiled down:
as §5

Experiment [20] is filed under the species Canis familiaris. The experiment in a line: Action potential duration at 3 x 10e-4 M measured at 95% repolarization in Canine Purkinje fibers. Type of experiment: functional, Canis lupus familiaris, Purkinje fiber. The gist of the method:
as §1

In experiment [21] the test system is Canis familiaris. The experiment is described as follows: Action potential duration when no compound was administered in Canine Purkinje fibers measured at 70% repolarization. Type of experiment: functional, Canis lupus familiaris, Purkinje fiber. The method, boiled down: as §1
Experiment [22] is filed under the species Canis lupus familiaris. The experiment is described as follows: Sodium channel inactivating potency in the absence of compound (control). Type of experiment: functional. The method, boiled down:
as §3

The species entered for experiment [23] is Canis familiaris. The experiment is described as follows: Action potential duration at 3 x 10e-4 M measured at 70% repolarization. It is filed as functional, Canis lupus familiaris. The method, boiled down:
as §1

Experiment [24] is filed under the species Canis familiaris. The experiment is described as follows: Percent change of amplitude at 3 x 10e-4 M concentration in Canine Purkinje fibers. Type of experiment: functional, Canis lupus familiaris, Purkinje fiber. The method, boiled down:
as §1

The subject of experiment [25] is Canis familiaris. The experiment in a line: Effective refractory period when no compound was administered in Canine Purkinje fibers. It is filed as functional, Canis lupus familiaris, Purkinje fiber. The method, boiled down: as §1
The species entered for experiment [26] is Canis lupus familiaris. Described as §2. Type of experiment: functional. The method, boiled down:
as §3
The source holds these as a separate data set.

The structures appear in SMILES notation.

On to `CCN(CC)CCNC(=O)c1ccc(N)cc1` [PROCAINAMIDE], for which the values for the APD95 in [1], in [4] and in experiment [20] were 5%, 347 ms and 361 ms, respectively. Further, the values for the Na+ inactivation in [2] and in experiment [22] were 0.96 and 1, respectively. Also, the Na+ inactivation change in experiment [2] is -3%. Further, the Resting potential in [3] was -91 mV; in experiment [12] it was -2%; in experiment [15] it was -93 mV. Moreover, the results for the Amplitude in experiment [5], in experiment [17] and in experiment [24] were 119 mV, 127 mV and -7%, respectively. Also, in experiment [6], the Conversion dose was determined as 19 mg/kg. Further, the values for the Plasma concentration in experiment [7], in [16] and in [19] were 2.3 µg/mL, 2.29 µg/mL and 0.36 µg/mL, respectively. The ERP amounted to 321 ms in experiment [8], 6% in experiment [13] and 308 ms in experiment [25]. The Vmax was -31% in [9], 345 V s-1 in experiment [11] and 501 V s-1 in [18]. For the same compound, the APD70 in experiment [10] was determined as 1%; in [21], 285 ms; in experiment [23], 284 ms. Also, the Ouabain dose in experiment [14] came out at 68 µg/kg.
For the compound `CCN(CC)CCNC(=O)c1ccc(N)c(C)c1`, the APD95 was -7% in experiment [1], 363 ms in [4] and 336 ms in experiment [20]. Besides, the figures for the Na+ inactivation in [2], in experiment [26] and in [22] were 0.88, -9% and 0.96, respectively. Besides, the Resting potential is -85 mV in experiment [3], -4% in [12] and -89 mV in experiment [15]. Moreover, the results for the Amplitude in experiment [5], in [17] and in experiment [24] were 114 mV, 129 mV and -12%, respectively. In experiment [6], this compound came in with a Conversion dose of 18.3 mg/kg. Moreover, the values for the ERP in experiment [8], in experiment [13] and in [25] were 283 ms, -6% and 303 ms, respectively. Besides, the results for the Vmax in experiment [9], in [11] and in experiment [18] were -39%, 282 V s-1 and 462 V s-1, respectively. The APD70 in [10] is -16%; in experiment [21], 292 ms; in experiment [23] it was 244 ms. In addition, the Ouabain dose in experiment [14] is 65 µg/kg.
On to `CCN(CC)CCNC(=O)c1cc(C)c(N)c(C)c1`, for which the APD95 in experiment [1] is -17%; in experiment [4], 426 ms; in experiment [20], 353 ms. In addition, the figures for the Na+ inactivation in experiment [2], in experiment [26] and in experiment [22] were 0.91, -7% and 0.99, respectively. Besides, the Resting potential is -81 mV in [3], -12% in [12] and -92 mV in [15]. Also, the Amplitude in experiment [5] is 117 mV; in experiment [17], 131 mV; in [24] it was -11%. This compound also gave a Conversion dose in experiment [6] of 14.3 mg/kg. In addition, the ERP is 282 ms in experiment [8], -18% in experiment [13] and 351 ms in [25]. The Vmax was -38% in experiment [9], 387 V s-1 in [11] and 632 V s-1 in experiment [18]. Moreover, the values for the APD70 in [10], in experiment [21] and in [23] were -37%, 363 ms and 227 ms, respectively. In experiment [14], this compound registered an Ouabain dose of 69 µg/kg.
